Test results as given in ChEMBL document CHEMBL4354873, “Rationally Designed Small-Molecule Inhibitors Targeting an Unconventional Pocket on the TLR8 Protein-Protein Interface” (J Med Chem, 2020).
The source made the active and inactive calls.

How the values were obtained:
[1] = target: T1, Toll-like receptor 8 (Homo sapiens) (UniProt Q9NR97); assay: Inhibition of human TLR8 expressed in HEK-Blue cells assessed as inhibition of ssRNA06-induced NF-kappaB activation measured after 24 hrs by quanti-blue based SEAP reporter gene assay; format: cell-based
T1 sequence (whole entry): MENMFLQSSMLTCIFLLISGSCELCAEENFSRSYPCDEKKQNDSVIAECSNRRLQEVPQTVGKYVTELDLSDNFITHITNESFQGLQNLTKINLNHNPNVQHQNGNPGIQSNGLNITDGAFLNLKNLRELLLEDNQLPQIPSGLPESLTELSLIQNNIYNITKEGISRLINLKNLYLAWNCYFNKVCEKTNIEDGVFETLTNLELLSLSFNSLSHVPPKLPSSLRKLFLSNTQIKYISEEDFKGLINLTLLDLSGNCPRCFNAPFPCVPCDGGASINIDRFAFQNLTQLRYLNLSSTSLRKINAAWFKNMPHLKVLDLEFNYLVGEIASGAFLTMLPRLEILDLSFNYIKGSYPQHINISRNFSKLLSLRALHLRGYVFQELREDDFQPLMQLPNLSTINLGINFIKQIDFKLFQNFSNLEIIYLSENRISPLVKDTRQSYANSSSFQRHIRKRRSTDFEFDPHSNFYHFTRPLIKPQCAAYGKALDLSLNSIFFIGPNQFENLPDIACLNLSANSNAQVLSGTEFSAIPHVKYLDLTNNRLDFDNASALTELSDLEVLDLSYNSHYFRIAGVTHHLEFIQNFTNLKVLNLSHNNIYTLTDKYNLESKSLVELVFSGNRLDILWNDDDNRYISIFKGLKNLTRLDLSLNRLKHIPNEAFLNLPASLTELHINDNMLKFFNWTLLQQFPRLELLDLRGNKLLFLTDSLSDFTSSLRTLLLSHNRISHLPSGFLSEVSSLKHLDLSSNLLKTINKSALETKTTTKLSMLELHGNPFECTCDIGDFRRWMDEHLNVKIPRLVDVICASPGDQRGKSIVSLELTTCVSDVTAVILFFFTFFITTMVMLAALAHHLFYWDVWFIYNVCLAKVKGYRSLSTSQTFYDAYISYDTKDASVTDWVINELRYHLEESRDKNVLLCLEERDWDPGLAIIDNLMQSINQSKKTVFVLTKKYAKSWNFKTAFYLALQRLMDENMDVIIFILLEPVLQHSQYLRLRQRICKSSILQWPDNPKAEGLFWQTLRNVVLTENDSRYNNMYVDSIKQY
Outline: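 HEK-Blue TLR8 cells, 4 × 10⁴/well, stimulated with ssRNA06 in the presence of varying compound concentrations for 24 h at 37 °C. SEAP read with QUANTI-Blue at 620 nm. Normalized so ligand-treated cells are 100% activation and untreated cells 0%.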

[2] = target: T1, Toll-like receptor 8 (Homo sapiens); assay: Inhibition of TLR8 in human PBMC assessed as reduction in R848-induced TNFalpha production measured after 24 hrs by ELISA
Outline: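 PBMCs from healthy donors isolated by density gradient centrifugation and cultured at once at 3 × 10⁶ cells/mL in RPMI 1640. Cells received R848 and varying compound concentrations for 24 h. Supernatants spun 10 min at 4 °C, frozen at −80 °C, and TNF-α measured by ELISA.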

[3] = target: T2, Toll-like receptor 9 (Homo sapiens) (UniProt Q9NR96); assay: Inhibition of human TLR9 expressed in HEK-Blue cells assessed as inhibition of ODN2006-induced NF-kappaB activation at 20 uM measured after 24 hrs by quanti-blue based SEAP reporter gene assay; format: cell-based
T2 sequence (whole entry): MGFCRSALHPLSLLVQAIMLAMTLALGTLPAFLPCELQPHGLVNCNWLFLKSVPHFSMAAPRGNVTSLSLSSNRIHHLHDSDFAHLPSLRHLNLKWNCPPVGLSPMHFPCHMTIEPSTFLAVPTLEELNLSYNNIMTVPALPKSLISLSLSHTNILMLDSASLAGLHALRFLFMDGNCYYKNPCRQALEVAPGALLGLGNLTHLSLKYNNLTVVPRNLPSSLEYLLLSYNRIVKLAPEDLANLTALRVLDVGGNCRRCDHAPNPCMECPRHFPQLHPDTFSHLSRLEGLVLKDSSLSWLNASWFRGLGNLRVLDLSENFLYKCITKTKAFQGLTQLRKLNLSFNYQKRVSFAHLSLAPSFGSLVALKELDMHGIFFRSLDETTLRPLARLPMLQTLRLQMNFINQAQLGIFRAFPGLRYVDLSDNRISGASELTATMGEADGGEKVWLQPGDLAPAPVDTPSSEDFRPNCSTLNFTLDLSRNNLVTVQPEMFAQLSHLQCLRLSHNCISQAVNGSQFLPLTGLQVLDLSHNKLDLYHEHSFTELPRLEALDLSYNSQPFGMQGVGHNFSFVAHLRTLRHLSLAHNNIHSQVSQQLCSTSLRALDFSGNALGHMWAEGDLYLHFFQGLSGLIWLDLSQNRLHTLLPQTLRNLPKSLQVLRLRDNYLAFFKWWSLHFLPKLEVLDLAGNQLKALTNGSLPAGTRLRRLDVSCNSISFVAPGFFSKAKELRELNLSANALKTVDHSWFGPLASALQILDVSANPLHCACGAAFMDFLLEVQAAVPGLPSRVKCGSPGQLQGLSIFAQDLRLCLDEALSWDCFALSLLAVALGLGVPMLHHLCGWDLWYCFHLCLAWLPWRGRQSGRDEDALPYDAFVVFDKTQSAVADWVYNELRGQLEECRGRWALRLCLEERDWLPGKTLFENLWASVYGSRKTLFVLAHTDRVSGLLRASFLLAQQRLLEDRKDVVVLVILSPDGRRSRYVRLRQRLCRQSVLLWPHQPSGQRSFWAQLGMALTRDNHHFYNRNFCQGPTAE
Outline: (§1)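 HEK-Blue SEAP format: 4 × 10⁴ cells/well in DMEM with ligand plus compound, 24 h at 37 °C. Supernatant mixed with QUANTI-Blue up to 1 h, then A620 read. Ligands: Pam3CSK4 100 ng/mL (TLR1/2), Pam2CSK4 100 ng/mL (TLR2/6), poly(I:C) 5 µg/mL (TLR3), LPS 20 ng/mL (TLR4), flagellin 50 ng/mL (TLR5), R848 1 µg/mL (TLR7), R848 2 µg/mL (TLR8), ODN2006 0.5 µM (TLR9). Mean ± s.d.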

[4] = target: Toll-like receptor 4 (Homo sapiens) (UniProt O00206); assay: Inhibition of human TLR4 expressed in HEK-Blue cells assessed as inhibition of LPS-induced NF-kappaB activation at 20 uM measured after 24 hrs by quanti-blue based SEAP reporter gene assay; format: cell-based; outline: as §1
[5] = target: T1, Toll-like receptor 8 (Homo sapiens); assay: Inhibition of TLR8 in human monocytes assessed as reduction in R848-induced IL6 production measured after 24 hrs by ELISA; format: cell-based
Outline: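 Human monocyte cell lines in RPMI 1640 with 10% FBS and 0.05 mM 2-mercaptoethanol, 1 × 10⁶/well, 24 h. After PBS washes, fresh RPMI added with R848 1 µg/mL and varying compound concentrations for 24 h. Supernatant TNF-α, IL-6 and IL-1β measured by ELISA.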

[6] = target: T1, Toll-like receptor 8 (Homo sapiens); assay: Inhibition of R848 binding to human TLR8 ectodomain at 50 uM by isothermal titration calorimetry

Measured: inhibition

Sequence of Toll-like receptor 4 (Homo sapiens) (O00206 whole entry): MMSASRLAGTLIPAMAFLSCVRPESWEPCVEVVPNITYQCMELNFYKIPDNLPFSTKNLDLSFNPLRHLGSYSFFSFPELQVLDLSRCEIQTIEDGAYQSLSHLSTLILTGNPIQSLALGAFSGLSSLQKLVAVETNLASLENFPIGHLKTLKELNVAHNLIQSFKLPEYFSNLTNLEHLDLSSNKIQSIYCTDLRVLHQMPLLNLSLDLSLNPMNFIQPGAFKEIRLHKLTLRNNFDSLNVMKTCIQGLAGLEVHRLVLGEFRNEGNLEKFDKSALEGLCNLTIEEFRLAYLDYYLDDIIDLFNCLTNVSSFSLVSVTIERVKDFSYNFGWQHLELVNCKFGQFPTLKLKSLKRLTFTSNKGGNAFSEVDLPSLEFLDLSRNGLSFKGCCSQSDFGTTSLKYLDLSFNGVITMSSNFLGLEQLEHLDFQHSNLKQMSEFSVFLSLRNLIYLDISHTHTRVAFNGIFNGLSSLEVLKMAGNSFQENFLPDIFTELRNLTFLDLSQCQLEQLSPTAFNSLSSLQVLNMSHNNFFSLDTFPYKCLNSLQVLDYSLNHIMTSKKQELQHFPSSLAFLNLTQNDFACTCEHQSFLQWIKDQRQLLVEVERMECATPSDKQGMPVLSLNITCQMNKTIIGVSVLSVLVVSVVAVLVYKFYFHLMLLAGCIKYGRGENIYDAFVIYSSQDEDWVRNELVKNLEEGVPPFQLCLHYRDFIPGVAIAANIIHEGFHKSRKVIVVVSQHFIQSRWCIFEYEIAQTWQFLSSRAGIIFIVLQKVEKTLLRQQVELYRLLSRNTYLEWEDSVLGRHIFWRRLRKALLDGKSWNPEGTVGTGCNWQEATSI

CSc1nnc(CCCO)n1-c1cc(C)c(C)c(C)c1
inactive: [3] | [4]
active: [1] Dose-dependent effect | [2] Dose-dependent effect | [5] Dose-dependent effect | [6]
